Experimental data taken from ChEMBL document CHEMBL4138095, “Thiosemicarbazones and 4-thiazolidinones indole-based derivatives: Synthesis, evaluation of antiproliferative activity, cell death mechanisms and topoisomerase inhibition assay” (Eur J Med Chem, 2017).
Calls of active or inactive are those of the source. The rule behind the calls is not given here.

How the values were obtained:
U-251 = test: Growth inhibition of human U251 cells after 48 hrs by sulforhodamine B dye-based spectrophotometric assay; assay type: functional; conditions: U-251, 48 h
MCF7 = test: Growth inhibition of human MCF7 cells after 48 hrs by sulforhodamine B dye-based spectrophotometric assay; assay type: functional; conditions: MCF7, 48 h
NCI/ADR-RES = test: Growth inhibition of human NCI-ADR-RES cells after 48 hrs by sulforhodamine B dye-based spectrophotometric assay; assay type: functional
786-0 = test: Growth inhibition of human 786-0 cells after 48 hrs by sulforhodamine B dye-based spectrophotometric assay; assay type: functional; conditions: 786-0, 48 h
NCI-H460 = test: Growth inhibition of human NCI-H460 cells after 48 hrs by sulforhodamine B dye-based spectrophotometric assay; assay type: functional; conditions: NCI-H460, 48 h
OVCAR-3 = test: Growth inhibition of human OVCAR3 cells after 48 hrs by sulforhodamine B dye-based spectrophotometric assay; assay type: functional; conditions: OVCAR-3, 48 h
HT-29 [1] = test: Growth inhibition of human HT-29 cells after 48 hrs by sulforhodamine B dye-based spectrophotometric assay; assay type: functional; conditions: HT-29, 48 h
K562 = test: Growth inhibition of human K562 cells after 48 hrs by sulforhodamine B dye-based spectrophotometric assay; assay type: functional; conditions: K562, 48 h
[2] = Growth inhibition of human HaCaT cells after 48 hrs by sulforhodamine B dye-based spectrophotometric assay; assay type: cell-based
HT-29 [3] = test: Induction of apoptosis in human HT-29 cells after 24 hrs by annexin-V-PE/7-AAD staining-based flow cytometry; assay type: functional, cell-based
Outline: (§1)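 HT-29 seeded 2×10^5 cells/well, 24 h; treated 24 h at 5–50 μM (vehicle DMSO 0.1%); trypsinized, 1×10^5 cells in PBS plus binding buffer with annexin-V-PE and 7-AAD, 20 min dark, room temperature; 5000 events per experiment by flow cytometry; mean ± SE, two independent experiments in triplicate; ANOVA/Tukey.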

HT-29 [4] = test: Induction of apoptosis in human HT-29 cells assessed as increase in cell subpopulation with phosphatidylserine externalization at 5 uM after 24 hrs by annexin-V-PE/7-AAD staining-based flow cytometry; assay type: functional; outline: as §1
HT-29 [5] = test: Cell cycle arrest in human HT-29 cells assessed as accumulation at sub-G1 phase at 5 uM after 24 hrs by propidium iodide staining-based flow cytometric method (reference value: 3.5 +/- 0.7%); assay type: functional
HT-29 [6] = test: Cell cycle arrest in human HT-29 cells assessed as accumulation at sub-G1 phase at 10 uM after 24 hrs by propidium iodide staining-based flow cytometric method (reference value: 3.5 +/- 0.7%); assay type: functional
HT-29 [7] = test: Cell cycle arrest in human HT-29 cells assessed as accumulation at sub-G1 phase at 30 uM after 24 hrs by propidium iodide staining-based flow cytometric method (reference value: 3.5 +/- 0.7%); assay type: functional
HT-29 [8] = test: Cell cycle arrest in human HT-29 cells assessed as accumulation at G1 phase at 5 uM after 24 hrs by propidium iodide staining-based flow cytometric method (reference value: 46.1 +/- 2.1%); assay type: functional
HT-29 [9] = test: Cell cycle arrest in human HT-29 cells assessed as accumulation at G1 phase at 10 uM after 24 hrs by propidium iodide staining-based flow cytometric method (reference value: 46.1 +/- 2.1%); assay type: functional
HT-29 [10] = test: Cell cycle arrest in human HT-29 cells assessed as accumulation at G1 phase at 30 uM after 24 hrs by propidium iodide staining-based flow cytometric method (reference value: 46.1 +/- 2.1%); assay type: functional
HT-29 [11] = test: Cell cycle arrest in human HT-29 cells assessed as accumulation at S phase at 5 uM after 24 hrs by propidium iodide staining-based flow cytometric method (reference value: 17.2 +/- 1.2%); assay type: functional
HT-29 [12] = test: Cell cycle arrest in human HT-29 cells assessed as accumulation at S phase at 10 uM after 24 hrs by propidium iodide staining-based flow cytometric method (reference value: 17.2 +/- 1.2%); assay type: functional
HT-29 [13] = test: Cell cycle arrest in human HT-29 cells assessed as accumulation at S phase at 30 uM after 24 hrs by propidium iodide staining-based flow cytometric method (reference value: 17.2 +/- 1.2%); assay type: functional
HT-29 [14] = test: Cell cycle arrest in human HT-29 cells assessed as accumulation at G2/M phase at 5 uM after 24 hrs by propidium iodide staining-based flow cytometric method (reference value: 32.5 +/- 2.3%); assay type: functional
HT-29 [15] = test: Cell cycle arrest in human HT-29 cells assessed as accumulation at G2/M phase at 10 uM after 24 hrs by propidium iodide staining-based flow cytometric method (reference value: 32.5 +/- 2.3%); assay type: functional
HT-29 [16] = test: Cell cycle arrest in human HT-29 cells assessed as accumulation at G2/M phase at 30 uM after 24 hrs by propidium iodide staining-based flow cytometric method (reference value: 32.5 +/- 2.3%); assay type: functional
Calf thymus DNA [17] = test: Binding affinity to calf thymus DNA assessed as maximum absorption peak at 10 to 80 uM after 10 mins by UV-visible absorption assay (reference value: 334 nm); assay type: nucleic-acid assay; conditions: Bos taurus
Outline: (§2)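 ctDNA in Tris-HCl (0.01 M, pH 7.6), sonicated 5 min; concentration from ε260 6600 M⁻¹ cm⁻¹, as base-pair equivalents. Ligand from 1 mM DMSO stock diluted in buffer (10–80 μM), titrated with increasing ctDNA, stirred 10 min at room temperature, UV-vis read in 1 cm quartz cuvette; hyperchromicity with 100 µM ctDNA versus free ligand; Kb by curve fitting.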

Calf thymus DNA [18] = test: Binding affinity to calf thymus DNA assessed as hyperchromicity at 100 uM after 10 mins by UV-visible absorption assay relative to control; assay type: nucleic-acid assay; conditions: Bos taurus; outline: as §2
Calf thymus DNA [19] = test: Binding affinity to calf thymus DNA assessed as hyperchromicity after 10 mins by UV-visible absorption assay; assay type: nucleic-acid assay; conditions: Bos taurus; outline: as §2
Calf thymus DNA [20] = test: Binding affinity to calf thymus DNA at 15 uM by fluorescence spectra analysis; assay type: nucleic-acid assay; conditions: Bos taurus
Outline: (§3)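 Fluorescence of 15 μM ligand in 0.01 M Tris, pH 7.6, 25 °C, 1 cm quartz cuvette; excitation 335 nm, emission 435 nm (spectra 370–700 nm); ctDNA (0–100 μM) added stepwise into the cell; quenching analysed by Stern-Volmer plot to give Ksv.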

Calf thymus DNA [21] = test: Binding affinity to calf thymus DNA by fluorescence spectra analysis; assay type: nucleic-acid assay; conditions: Bos taurus; outline: as §3
[22] = biological target: DNA topoisomerase 2-alpha (Homo sapiens) (UniProt P11388); test: Inhibition of recombinant human topoisomerase-2alpha assessed as reducton in relaxation of supercoiled pUC19 DNA at 50 to 100 uM after 30 mins by ethidium bromide staining-based gel electrophoresis assay
Sequence of DNA topoisomerase 2-alpha (Homo sapiens) (P11388 whole entry): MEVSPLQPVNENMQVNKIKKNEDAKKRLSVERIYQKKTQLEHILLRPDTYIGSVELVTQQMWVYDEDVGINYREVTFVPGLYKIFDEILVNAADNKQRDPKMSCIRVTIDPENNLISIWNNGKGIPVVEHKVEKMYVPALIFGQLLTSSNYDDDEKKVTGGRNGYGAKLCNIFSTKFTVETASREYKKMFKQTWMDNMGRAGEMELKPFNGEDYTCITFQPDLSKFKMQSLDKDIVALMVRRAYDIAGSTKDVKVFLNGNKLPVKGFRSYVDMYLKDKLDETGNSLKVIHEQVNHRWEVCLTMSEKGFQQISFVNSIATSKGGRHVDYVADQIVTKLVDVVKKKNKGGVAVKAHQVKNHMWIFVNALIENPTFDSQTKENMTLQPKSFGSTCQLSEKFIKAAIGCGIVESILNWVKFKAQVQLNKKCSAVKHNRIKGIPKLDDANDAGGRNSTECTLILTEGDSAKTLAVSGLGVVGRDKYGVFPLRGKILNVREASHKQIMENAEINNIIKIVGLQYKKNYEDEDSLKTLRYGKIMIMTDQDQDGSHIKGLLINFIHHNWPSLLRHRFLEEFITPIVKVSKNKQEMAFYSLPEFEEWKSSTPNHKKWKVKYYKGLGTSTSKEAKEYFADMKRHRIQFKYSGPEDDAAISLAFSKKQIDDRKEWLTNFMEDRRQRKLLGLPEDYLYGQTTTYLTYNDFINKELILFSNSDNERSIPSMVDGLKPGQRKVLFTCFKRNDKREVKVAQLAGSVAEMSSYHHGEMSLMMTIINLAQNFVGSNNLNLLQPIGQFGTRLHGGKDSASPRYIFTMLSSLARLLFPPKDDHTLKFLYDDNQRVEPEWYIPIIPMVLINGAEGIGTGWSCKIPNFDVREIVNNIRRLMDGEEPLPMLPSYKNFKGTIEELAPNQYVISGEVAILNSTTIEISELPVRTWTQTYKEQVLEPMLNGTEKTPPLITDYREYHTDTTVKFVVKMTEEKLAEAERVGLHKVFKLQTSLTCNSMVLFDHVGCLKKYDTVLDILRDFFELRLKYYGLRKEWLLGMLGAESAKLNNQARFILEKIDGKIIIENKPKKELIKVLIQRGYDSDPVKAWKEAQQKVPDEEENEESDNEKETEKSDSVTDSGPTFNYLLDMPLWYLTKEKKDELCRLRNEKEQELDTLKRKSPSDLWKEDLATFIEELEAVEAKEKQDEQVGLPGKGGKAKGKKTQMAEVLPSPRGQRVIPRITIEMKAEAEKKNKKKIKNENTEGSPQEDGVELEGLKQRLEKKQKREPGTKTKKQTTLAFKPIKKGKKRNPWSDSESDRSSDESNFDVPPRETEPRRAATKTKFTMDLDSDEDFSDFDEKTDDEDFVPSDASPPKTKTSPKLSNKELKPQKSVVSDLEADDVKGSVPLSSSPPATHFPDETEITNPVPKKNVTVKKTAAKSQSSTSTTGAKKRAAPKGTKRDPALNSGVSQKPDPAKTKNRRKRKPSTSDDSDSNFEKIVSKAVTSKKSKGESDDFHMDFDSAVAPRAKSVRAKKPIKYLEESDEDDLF
Outline: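 Supercoiled pUC19 (100 ng) with 4 units recombinant human topo IIα (p170) in relaxation buffer, ± compound at 50 or 100 µM or m-AMSA control, 30 min at 37 °C; stopped with 1% SDS, proteinase K digested; products resolved by agarose gel, ethidium bromide stained, imaged under UV.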

HT-29 [23] = test: Cell cycle arrest in human HT-29 cells assessed as accumulation at S phase at 1.25 nM after 24 hrs by propidium iodide staining-based flow cytometric method (reference value: 17.2 +/- 1.2%)
HT-29 [24] = test: Cell cycle arrest in human HT-29 cells assessed as accumulation at G1 phase at 1.25 nM after 24 hrs by propidium iodide staining-based flow cytometric method (reference value: 46.1 +/- 2.1%)
HT-29 [25] = test: Cell cycle arrest in human HT-29 cells assessed as accumulation at G2/M phase at 1.25 nM after 24 hrs by propidium iodide staining-based flow cytometric method (reference value: 32.5 +/- 2.3%)
HT-29 [26] = test: Cell cycle arrest in human HT-29 cells assessed as accumulation at sub-G1 phase at 1.25 nM after 24 hrs by propidium iodide staining-based flow cytometric method (reference value: 3.5 +/- 0.7%)
[27] = Binding affinity to DNA (unknown origin)

| SMILES | GI50 (U-251) [µM] | GI50 (MCF7) [µM] | GI50 (786-0) [µM] | GI50 (NCI-H460) [µM] | GI50 (OVCAR-3) [µM] | GI50 (HT-29 [1]) [µM] | GI50 (K562) [µM] | GI50 (NCI/ADR-RES) [µM] | GI50 at 48 h [2] [µM] | further results |
| --- | --- | --- | --- | --- | --- | --- | --- | --- | --- | --- |
| COc1cc(NS(C)(=O)=O)ccc1Nc1c2ccccc2nc2ccccc12 |  |  |  |  |  |  |  |  |  | inhibition [22]: Active |
| COc1cc2c(c(OC)c1OC)-c1ccc(OC)c(=O)cc1[C@@H](NC(C)=O)CC2 [COLCHICINE] |  |  |  |  |  |  |  |  |  | Activity (HT-29 [23]): 5.9%; Activity (HT-29 [24]): 14.6%; Activity (HT-29 [25]): 76%; Activity (HT-29 [26]): 3.5% |
| COc1cccc2c1C(=O)c1c(O)c3c(c(O)c1C2=O)C[C@@](O)(C(=O)CO)C[C@@H]3O[C@H]1C[C@H](N)[C@H](O)[C@H](C)O1 [DOXORUBICIN] | 0.14 | 0.07 | 0.11 | 0.09 | 0.22 | 0.23 | 0.93 | 0.77 | 0.2 |  |
| Cc1ccc(N2C(=O)CS/C2=N/N=C/c2c[nH]c3ccccc23)cc1 | 90.2 | > 100 | 79.1 | > 100 | > 100 | > 100 | > 100 | > 100 | > 100 |  |
| Cc1ccc(NC(=S)N/N=C/c2c[nH]c3ccccc23)cc1 | 8.11 | 2.52 | 3.99 | 11.7 | 3.88 | 1.45 | 0.16 | 1.46 | 0.99 |  |
| S=C(N/N=C/c1c2ccccc2nc2ccccc12)Nc1cccc2ccccc12 |  |  |  |  |  |  |  |  |  | Kb [27]: 8.47 ×10⁵ /M |

More lines, main results first:

| GI50 (U-251) [µM] | GI50 (MCF7) [µM] | GI50 (786-0) [µM] | GI50 (NCI-H460) [µM] | GI50 (OVCAR-3) [µM] | GI50 (HT-29 [1]) [µM] | GI50 (K562) [µM] | SMILES | GI50 (NCI/ADR-RES) [µM] | GI50 at 48 h [2] [µM] | further results |
| --- | --- | --- | --- | --- | --- | --- | --- | --- | --- | --- |
| 0.92 | 0.25 | 0.25 | 0.38 | 0.21 | 0.01 | 0.01 | S=C(N/N=C/c1c[nH]c2ccccc12)Nc1cccc2ccccc12 | 6.48 | 0.59 | Activity (HT-29 [3]): Dose-dependent effect; Activity (HT-29 [4]): 12.6%; Activity (HT-29 [5]): 2%; Activity (HT-29 [6]): 1.6%; Activity (HT-29 [7]): 4.8%; Activity (HT-29 [8]): 10.7%; Activity (HT-29 [9]): 26.7%; Activity (HT-29 [10]): 34.9%; Activity (HT-29 [11]): 6.8%; Activity (HT-29 [12]): 5.5%; Activity (HT-29 [13]): 7.3%; Activity (HT-29 [14]): 80.5%; Activity (HT-29 [15]): 66.2%; Activity (HT-29 [16]): 53.1%; Activity (Calf thymus DNA [17]): 334 nm; Activity (Calf thymus DNA [18]): 13%; Kb (Calf thymus DNA [19]): 4.3 ×10⁴ /M; Activity (Calf thymus DNA [20]): Active; KSV (Calf thymus DNA [21]): 1.19 ×10³ /M; inhibition [22]: Active |
| 54.7 | 59.5 | 39.9 | 96.6 | 98.5 | > 100 | 0.01 | Cc1ccc(N2C(=O)CS/C2=N/N=C/c2c[nH]c3ccc(Br)cc23)cc1 | 64.6 | 54 |  |
| 77.9 | 15.5 | 76.3 | > 100 | > 100 | > 100 | 0.17 | S=C(NCCc1ccccc1)N/N=C/c1c[nH]c2ccccc12 | 38.7 | > 100 |  |
| 7.32 | 0.95 | 6.56 | 6.99 | 1.6 | 6.56 | 5.29 | S=C(N/N=C/c1c[nH]c2ccc(Br)cc12)Nc1cccc2ccccc12 | 6.18 | 6.15 |  |
| 7.49 | 6.81 | 7.58 | 8.48 | 8.22 | 7.87 | 2.12 | S=C(NCCc1ccccc1)N/N=C/c1c[nH]c2ccc(Br)cc12 | 7.14 | 7.85 |  |
| 72.5 | 34.9 | 62.1 | > 100 | 25.7 | 96.9 | > 100 | O=C1CS/C(=N/N=C/c2c[nH]c3ccccc23)N1c1cccc2ccccc12 | 38.6 | 63 |  |
| 48.8 | 6.06 | 29.1 | > 100 | 5.12 | 27.3 | > 100 | O=C1CS/C(=N/N=C/c2c[nH]c3ccc(Br)cc23)N1c1cccc2ccccc12 | 12.4 | 6.23 |  |
